KCC2 mod – KCC2 cotransporter modulators, thallium flux, primary screen, cell-based, HEK293 KCC2, FluoZin-2 fluorescence, MLSMR; Solute carrier family 12 member 5 (Homo sapiens), Q9H2X9; KCC2 cells, thallium flux FluoZin-2 fluorescence; B-score of Tl+ flux slope (higher = more flux/activation; lower = inhibition) at 10 µM; actives 2.2% (n = 190,000);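 active = thallium flux slope and its plate-corrected score both differing from the plate sample mean at a set confidence after two filtering rounds, in either direction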;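 note: slope of fluorescence scaled to starting intensity during 10 to 20 s after thallium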
Diaphorase act – compounds boosting diaphorase resazurin reduction – biochemical, uHTS, resorufin fluorescence, counter-screen for diaphorase-coupled primary assays, primary screen; Diaphorase/resazurin coupled assay, 16 min; active compounds read high; 1 = vehicle wells, 0 = NADH-free wells; activation factor at 20 µM; actives 0.005% (n = 190,000); AID 1229, 2008;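 active = diaphorase activity raised at least twofold by the compound at 20 µM; inactive = activation factor below 2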
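test system = bacterial diaphorase enzyme (C. kluyveri) | quantity = enzyme 0.07 U/mL final | reagent = NADH substrate 0.114 mM plus resazurin dye 0.1 mM, final | incubation = 16 min enzyme reaction, ambient temperature | buffer or medium = HEPES pH 7.4 buffer with MgCl2 and Tween 20 | signal = fluorescence of resorufin, 544 nm excitation, 590 nm emission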
Lmaj promast – Leishmania major promastigote growth inhibition, primary screen | Leishmania major promastigotes, resazurin fluorescence viability | inhibition, % at 10 µM | actives 9% (n = 200,000); in the data active = inhibition above about 50%;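 note: promastigotes grown with compound for 44 hours at 28 °C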
ROMK mod – ROMK potassium channel modulators, primary screen, cell-based, thallium flux, MLSMR library; Tet-inducible ROMK, thallium flux fluorescence; actives lie on both sides; B-score at 10 µM; actives 2% (n = 130,000); ATP-sensitive inward rectifier potassium channel 1 (Homo sapiens), P48048;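 active = signal ratio slope over the read window, or its plate-corrected B-score, at least 3 SD from the plate mean, either direction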;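 note: B-score of the F/F0 ratio slope over 7 to 12 s after thallium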
Target sequence (P48048 whole entry, looked up): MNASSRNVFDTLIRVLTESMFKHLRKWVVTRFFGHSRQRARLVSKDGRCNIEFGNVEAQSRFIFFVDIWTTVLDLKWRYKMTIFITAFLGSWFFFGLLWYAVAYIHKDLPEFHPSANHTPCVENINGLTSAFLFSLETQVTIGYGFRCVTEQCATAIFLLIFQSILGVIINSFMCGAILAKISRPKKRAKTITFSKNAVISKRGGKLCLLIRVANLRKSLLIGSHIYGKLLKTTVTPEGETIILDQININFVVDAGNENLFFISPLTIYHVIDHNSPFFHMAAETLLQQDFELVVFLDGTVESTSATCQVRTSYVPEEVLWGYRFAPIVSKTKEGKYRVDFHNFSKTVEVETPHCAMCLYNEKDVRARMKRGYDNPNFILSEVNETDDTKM
WT yeast gro inh – growth inhibition of WT strain, primary screen, mitochondrial fusion inhibitor project, WT and mutant strains, chemical genetic. mitochondrial fusion phenotypic screen. inhibition, % at 10 µM. actives 2.1% (n = 190,000); in the data active = inhibition above about 58%; tested in S. cerevisiae
Diaph inh CS – diaphorase inhibitors and chemical oxidizers, primary screen, counter-screen for diaphorase-coupled primary assays, biochemical, uHTS, resorufin fluorescence | actives 0.69% (n = 190,000) | inhibition, % at 20 µM | diaphorase resazurin-to-resorufin fluorescence, NADH, 16 min; bacterial (C. kluyveri) enzyme, not human;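 active = primary screen inhibition at 20 µM above a set limit, cut at about 50% in these data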;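 note: plate controls were DMSO with full reaction for no effect and wells lacking NADH for full effect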
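Test system: bacterial diaphorase enzyme (C. kluyveri); Quantity: 0.14 U/mL diaphorase, enzyme working solution; Times: reaction incubation of 16 min at room temperature; Measured by: fluorescence of resorufin formed from resazurin, Ex 544/Em 590 nm; Benchmarks: positive control minus NADH, DMSO neutral control.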
KCC2 secondary – KCC2 modulators in sodium-free buffer, confirmation, cell-based, HEK293 KCC2, thallium flux, secondary assay; FluoZin2 fluorescence; active compounds read high; actives 15% (n = 3,700); shares compounds with KCC2 mod; normalised thallium flux (F/F0 slope) at 10 µM;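 active = thallium flux slope above the same plate's solvent-only control mean plus 3 SD; inconclusive = the two replicate wells disagree; inactive = no significant difference from solvent-only control wells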
KCC2 bumet counter – thallium flux persisting under bumetanide in KCC2 cells, confirmation, counter-screen for KCC2 modulator project, cell-based, HEK293 KCC2, FluoZin2, secondary assay 3 | shares compounds with KCC2 mod | HEK293-KCC2 + bumetanide/ouabain; active compounds read high | normalized thallium flux at 10 µM | actives 49% (n = 3,700) | AID 1714, 2009;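 active = thallium entry rate above the same plate's blocked-transporter control wells by more than 3 SD; inconclusive = the two repeat wells disagree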;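 note: raw slope of fluorescence over initial fluorescence between 10 and 20 s after thallium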
KCC2 sec2 – KCC2 modulators without ouabain present, confirmation, cell-based, HEK293 KCC2, thallium flux, FluoZin2, secondary assay 2 | normalized thallium flux at 10 µM | shares compounds with KCC2 mod | thallium flux FluoZin2 fluorescence; actives lie on both sides; F/F0 rise rate, 10–20 s post-thallium | AID 1715, 2009 | actives 23% (n = 3,700);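 active = thallium flux slope more than 3 SD above or below the plate's solvent-only control mean, mostly below; inconclusive = the two repeat wells disagreed; inactive = no significant shift from solvent-only controls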;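 note: raw slope with 0.1% DMSO as baseline and bumetanide as block control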
HEK counter1 – thallium flux modulation in parental HEK cells, confirmation, counter-screen for KCC2 modulator project, cell-based, counterscreen 1; shares compounds with KCC2 mod; HEK293 parental cells, thallium flux FluoZin2, ouabain; baseline-ratio fluorescence slope, 10–20 s after thallium; thallium flux rate (normalised fluorescence) at 10 µM; actives 46% (n = 3,700); AID 1716, 2009;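 active = thallium flux rate significantly above the same plate's solvent-only control wells, beyond their mean plus 3 SD; inconclusive = the two replicate wells gave conflicting results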
KCC2 ouabain – KCC2 inhibitors and activators, ouabain retest, confirmation, HEK-KCC2 cells. HEK293-KCC2, thallium flux FluoZin2 fluorescence; bidirectional: low = inhibitor, high = activator. actives 48% (n = 3,700). shares compounds with KCC2 mod. raw Tl+ flux slope (below DMSO = inhibition, above = activation) at 10 µM;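 active = thallium flux slope beyond 3 SD from same-plate DMSO control mean in most replicates, usually higher, sometimes lower; inconclusive = repeat tests gave conflicting results; inactive = no significant difference from controls in most replicates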;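 note: slope of initial-normalized fluorescence between seconds 10 and 20 after thallium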
HEK counter2 – native HEK Tl+ uptake effects, second counter-screen – HEK cells, counterscreen 2, counter-screen for KCC2 modulator project, confirmation | shares compounds with KCC2 mod | HEK293 parental, thallium flux FluoZin-2 fluorescence slope | thallium flux slope at 10 µM | actives 33% (n = 3,700) | AID 1718, 2009;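 active = thallium flux slope above the same plate's solvent-control mean plus 3 SD in both duplicate wells; inconclusive = duplicate wells that disagreed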;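 note: run without ouabain in cells lacking the KCC2 cotransporter; slope of fluorescence scaled to its starting value between 10 and 20 s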
* marks the source's active call; other numbers are inactive results; u = inconclusive; x = no result given. Most compounds without a hit are left out; they make up all but 12% or so of the library.

SMILES | KCC2 mod | Diaphorase act | Lmaj promast | ROMK mod | WT yeast gro inh | Diaph inh CS | KCC2 secondary | KCC2 bumet counter | KCC2 sec2 | HEK counter1 | KCC2 ouabain | HEK counter2
O=C(NNC(=O)c1cc2ccccc2o1)c1ccc(Cl)cc1 | 8.7* | x | x | x | x | x | 0.01 | 0.024* | 0.033 | 0.011* | u | 0.012*
Cc1oc2cc(O)ccc2c(=O)c1-c1cnn(-c2ccccc2)c1 | -0.32 | 0.9 | 14 | 0.17 | -9 | 11 | x | x | x | x | x | x
Cc1ccc(/C=N\Nc2nc3ccc(Cl)cc3[nH]2)o1 | 4.8* | 0.9 | 99* | -0.098 | 20 | 11 | 0.0071 | 0.0043 | 0.031 | u | 0.019 | 0.012
O=C(Nc1ccc2oc(-c3ccc(Cl)c(Cl)c3)nc2c1)c1ncn[nH]1 | -0.83 | 1.1 | -1 | 0.47 | -11 | -14 | x | x | x | x | x | x
C=CCc1cccc(/C=N/NC(=O)c2ccccc2Br)c1O | -1.2 | 1 | 9 | -0.053 | 3 | 1 | x | x | x | x | x | x
COc1ccccc1-c1nnc(SCC(=O)Nc2nc(-c3ccccc3)cs2)n1C | -4* | 1 | 33 | x | 20 | 4 | u | 0.0066 | 0.032 | 0.0035 | 0.015* | 0.011
O=C1CC(N2CCc3ccccc32)C(=O)N1c1ccc(F)cc1 (centres undefined) | -0.11 | x | -7 | 0.96 | -4 | x | x | x | x | x | x | x
CCOc1cc(C(=S)N2CCOCC2)ccc1OS(=O)(=O)c1ccccc1 | -0.17 | 0.8 | -4 | x | -3 | 20 | x | x | x | x | x | x
COc1ccc(CNC(=O)/C=C/c2ccccc2[N+](=O)[O-])cc1 | 0.77 | 1.1 | -1 | 0.91 | -13 | -14 | x | x | x | x | x | x
COc1ccc(-c2cc(C(=O)Nc3ccccc3O)c3ccccc3n2)cc1OC | 0.74 | 0.9 | -5 | -0.19 | 26 | 14 | x | x | x | x | x | x
Cc1ccc(Nc2nnc(SCC(=O)Nc3ccccc3[N+](=O)[O-])s2)cc1 | 0.35 | 0.8 | -4 | x | -6 | 16 | x | x | x | x | x | x
O=C(COC(=O)c1ccc2[nH]c3c(c2c1)CCCC3)Nc1ccccc1Cl | -0.35 | 1.2 | 7 | -0.22 | 8 | -16 | x | x | x | x | x | x
NC(=O)COC(=O)c1c2c(nc3ccccc13)CCCC2 | -0.4 | 1 | -1 | 0.056 | -12 | -4 | x | x | x | x | x | x
S=c1nc2ccccc2c2nc(-c3ccccc3)[nH]n12 | 32* | 0.2 | -1 | x | 71* | 77* | 0.03* | 0.046* | 0.036 | 0.013* | 0.041* | 0.017*
O=C(NC(=S)Nc1ccccc1)c1ccc(Br)o1 | 111* | 0.9 | -4 | x | 2 | 12 | 0.046* | 0.19* | 0.062* | 0.1* | 0.13* | 0.036*
CC(=O)NNC(=O)c1sc(=S)n2c1[nH]c(=O)c1sccc12 | 8.2* | 0.7 | -1 | 0.71 | -7 | 29 | 0.0076 | 0.01* | 0.028 | 0.012* | u | 0.012*
O=C(O)CC/C(=C\c1ccc(N2CCCC2)c([N+](=O)[O-])c1)c1nc2ccccc2s1 | -8.5* | 0.5 | -4 | 0.98 | -12 | 48 | 0.007 | 0.0046 | 0.02* | 0.0073 | 0.011* | 0.0097
CCn1c(-c2csc3c2CCC(C)C3)n[nH]c1=S (centres undefined) | 11* | 0.9 | 36 | x | 47 | 11 | 0.0071 | 0.027* | 0.035 | 0.024* | 0.03* | 0.014*
COc1ccc(C2CC(c3ccccc3)=NN2C(=S)Nc2ccccc2)cc1 (centres undefined) | 0.69 | 0.8 | 37 | 0.54 | 15 | 19 | x | x | x | x | x | x
Cc1cc(OCc2cn3cccnc3n2)ccc1Cl | -1.3 | 1.1 | 2 | -0.77 | 11 | -14 | x | x | x | x | x | x
Cc1ccc(-c2nn(CCC(=O)O)cc2/C=C\C(=O)c2ccc(Br)cc2)cc1 | -1.2 | 0.9 | 1 | 0.14 | -10 | 7 | x | x | x | x | x | x
O=C(Nc1nc(-c2ccccn2)cs1)c1cc(Cl)ccc1[N+](=O)[O-] | 6.8* | 0.8 | 100* | 1.4 | 70* | 22 | 0.014* | 0.037* | 0.039 | 0.018* | 0.038* | 0.015*
CCOC(=O)Nc1cccc(NC(=O)c2ccccc2F)c1 | 0.63 | 0.9 | -3 | x | -9 | 12 | x | x | x | x | x | x
CC(=O)NC(=S)Nc1ccc(NC(=S)NC(=O)/C=C/c2ccco2)cc1 | -0.74 | x | x | 1.4 | x | x | x | x | x | x | x | x
COc1ccc(Nc2nnc(SCc3cc(=O)n4ccsc4n3)s2)cc1 | -5.2* | 0.7 | -1 | x | -5 | 29 | 0.011 | 0.0065 | 0.03* | 0.0036 | 0.017* | 0.012
COc1ccc(C)cc1N=Nc1ccc(O)c2ncccc12 | 21* | 0.7 | 100* | -0.018 | 20 | 26 | 0.0069 | 0.035* | 0.039* | 0.021* | 0.035* | 0.023*
Cc1cc(C)c(NC(=S)N(CCc2ccncc2)C(C)C)c(C)c1 | 0.87 | 1.1 | 32 | 0.81 | 3 | -9 | x | x | x | x | x | x
Cc1c(NS(=O)(=O)c2cccc(C(=O)OCC(=O)N(C)C3CCCCC3)c2)c(=O)n(-c2ccccc2)n1C | 1.5 | 0.9 | -5 | 0.095 | -9 | 11 | x | x | x | x | x | x
